High-throughput results: PubChem, Sanford-Burnham Center for Chemical Genomics
UBC13 polyUb: UBC13 polyubiquitin chain formation inhibitors, primary screen, biochemical, TR-FRET, uHTS | Ubiquitin-conjugating enzyme E2 N (Homo sapiens), P61088 | inhibition, % at 20 µM | hit rate 0.47% among 330,000 | AID 485273, 2010; in the data active = inhibition above about 45%, passing the limit was not always enough
Target sequence (P61088 whole entry, looked up): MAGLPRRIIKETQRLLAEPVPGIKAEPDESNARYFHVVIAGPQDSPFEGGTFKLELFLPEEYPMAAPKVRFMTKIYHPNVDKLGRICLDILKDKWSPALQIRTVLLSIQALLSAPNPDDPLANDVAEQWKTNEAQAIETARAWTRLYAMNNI
SENP6 inh: SENP6 protease inhibitors, primary screen, biochemical, luminescence, uHTS | inhibition, % at 10 µM | Recombinant SENP6 catalytic domain, aminoluciferin luminescence | hit rate 1.8% among 330,000;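 active = inhibition above about 50% at the single tested dose, limit read from the data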
SENP8 block-1: human SENP8 protease inhibitors, primary screen, biochemical, fluorescence, Nedd8 protein substrate, uHTS | Sentrin-specific protease 8 (Homo sapiens), Q96LD8 | recombinant SENP8 | inhibition, % at 20 µM | hit rate 0.64% among 360,000 | AID 602440, 2012; in the data active = inhibition mostly above about 40%, no sharp cut-off; inactive = mostly below about 27%
Target sequence (Q96LD8 whole entry, looked up): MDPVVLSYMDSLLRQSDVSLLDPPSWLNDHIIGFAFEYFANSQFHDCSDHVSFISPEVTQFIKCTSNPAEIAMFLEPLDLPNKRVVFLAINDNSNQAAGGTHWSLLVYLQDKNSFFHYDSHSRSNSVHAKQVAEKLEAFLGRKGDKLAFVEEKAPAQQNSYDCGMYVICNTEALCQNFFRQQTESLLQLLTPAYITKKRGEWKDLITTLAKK
SENP8 block-2: SENP8 protease inhibitors, primary screen, biochemical, luminescence; inhibition, % at 10 µM; hit rate 1.2% among 330,000; purified SENP8, Z-RLRGG-aminoluciferin cleavage; Sentrin-specific protease 8 (Homo sapiens), Q96LD8; AID 2540, 2010; in the data active = inhibition above about 50%
SENP7 inh: SENP7 protease inhibitors, primary screen, biochemical, luminescence, uHTS; Sentrin-specific protease 7 (Homo sapiens), Q9BQF6; recombinant SENP7, Z-RLRGG-aminoluciferin luminescence, 40 min; inhibition, % at 5 µM; hit rate 1.5% among 330,000; AID 434973, 2010;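 active = inhibition above about 50% at the single test dose, limit read from the data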
Apaf-1 inh: inhibitors of human Apaf-1 apoptosome, primary screen, biochemical, DEVD-Rh110 fluorescence, uHTS; reconstituted apoptosome caspase-3 activity; inhibition, % at 20 µM; hit rate 0.71% among 330,000; active = inhibition of at least 40% at 20 µM
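Material: reconstituted apoptosome with Apaf-1, cytochrome c, caspase-9, procaspase-3, dATP; medium: pH 7.5 Hepes buffer with CHAPS, BSA, DTT; also added: cytochrome c and DEVD-Rh110 substrate; timing: 30 min plus 50 min, RT; signal: Rh110 fluorescence intensity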
SENP8 conf: SENP8 protease inhibitors, retest, confirmation, biochemical, luminescence, single concentration; shares compounds with SENP7 inh; Recombinant SENP8, Z-RLRGG-aminoluciferin luminescence, 60 min; inhibition, % at 12.5 µM; hit rate 40% among 6,200; AID 488912, 2010;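 active = mean inhibition across replicates above about 50%, limit read from the data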
SENP6 conf: SENP6 protease inhibitors, confirmation, biochemical, luminescence, single concentration | shares compounds with SENP7 inh | inhibition, % at 12.5 µM | hit rate 58% among 6,200 | recombinant SENP6, Z-RLRGG-aminoluciferin luminescence
SENP7 conf: SENP7 protease inhibitors, retest, confirmation, biochemical, luminescence, single concentration | shares compounds with SENP7 inh | recombinant SENP7, Z-RLRGG-aminoluciferin luminescence, 40 min | inhibition, % at 12.5 µM | hit rate 69% among 6,200 | AID 488917, 2010
Casp3 SENP sel: caspase-3 protease inhibitors, confirmation, selectivity assay for SENP inhibitor project, biochemical, single concentration. hit rate 60% among 6,200. purified caspase-3, Z-DEVD-aminoluciferin luminescence, 60 min. inhibition, % at 12.5 µM. shares compounds with SENP7 inh;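 active = mean inhibition above about 50%, limit read from the data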
Target sequence (P42574 28-227 limits assumed): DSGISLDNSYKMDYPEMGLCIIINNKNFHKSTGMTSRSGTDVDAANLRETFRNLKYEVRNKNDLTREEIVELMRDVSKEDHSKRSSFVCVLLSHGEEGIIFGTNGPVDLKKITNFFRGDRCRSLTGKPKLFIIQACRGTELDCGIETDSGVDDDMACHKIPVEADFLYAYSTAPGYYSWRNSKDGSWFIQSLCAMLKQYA
SENP luc ctr: interferes with luciferase luminescence in SENP counter-screen. shares compounds with SENP7 inh. Pre-incubated SENP8/Z-RLRGG-aminoluciferin, luciferase luminescence interference. inhibition, % at 12.5 µM. hit rate 39% among 6,200. AID 488919;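 active = mean inhibition above about 50% when retested at one dose, limit read from the data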
Of the large screens only hits and unclear results are named; the others gave an inactive call (follow-up assays come after a bar, where shown). Sampled rows, rich in hits. Any-hit rate of the full collection: about 3%.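 The calls were made as follows, unless noted: active = mean inhibition above about 50% in the one-dose retest (limit read from the data); inactive = the rest.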

c1ccc(-c2cn3nc(-c4ccccc4)sc3n2)cc1	SENP8 block-2 85, SENP7 inh 93 | SENP8 conf inactive | SENP6 conf inactive | SENP7 conf inactive | Casp3 SENP sel inactive | SENP luc ctr inactive
O=C1CN(C(=O)c2ccc(Cl)c(S(=O)(=O)N3CCc4ccccc43)c2)c2ccccc2N1	SENP6 inh 61 | SENP8 conf inactive | SENP6 conf inactive | SENP7 conf inactive | Casp3 SENP sel inactive | SENP luc ctr inactive
O=C(COc1ccc(S(=O)(=O)N2CCOCC2)cc1)NCc1ccccn1	none
Cc1ccc(C(=O)O/N=C(\N)c2ccccc2)c(Cl)c1	SENP6 inh 98.6, SENP8 block-2 96.7, SENP7 inh 98.9 | SENP8 conf inactive | SENP6 conf inactive | SENP7 conf inactive | Casp3 SENP sel inactive | SENP luc ctr inactive
CC1=NN(c2ccccc2)C(=O)/C1=C/N(C)C	none
c1ccc(-c2noc(-c3ccc4c(c3)OCO4)n2)cc1	SENP6 inh 97, SENP8 block-2 93, SENP7 inh 100 | SENP8 conf 92 | SENP6 conf 88 | SENP7 conf 96 | Casp3 SENP sel 94 | SENP luc ctr inactive
COc1cc(OC)cc(-c2nc3ccccc3s2)c1	SENP8 block-2 81, SENP7 inh 91 | SENP8 conf 92 | SENP6 conf 93 | SENP7 conf 100 | Casp3 SENP sel 82 | SENP luc ctr 77
Cc1nonc1C(=O)N/N=C/c1ccc(O)cc1O	SENP6 inh 96.9, SENP7 inh 99.6 | SENP8 conf 97.8 | SENP6 conf 98.3 | SENP7 conf 102.0 | Casp3 SENP sel 97.6 | SENP luc ctr 96.9
C#Cc1ccc2c(c1)COc1c3ccccc3nn1-2	SENP6 inh 95.6, SENP8 block-2 93.0, SENP7 inh 71.5 | SENP8 conf 76.2 | SENP6 conf 96.3 | SENP7 conf 101.2 | Casp3 SENP sel 91.7 | SENP luc ctr 51.9
Cc1ccc(NS(=O)(=O)c2cccc(C(=O)NCC(c3ccco3)N3CCCCC3)c2)cc1 (centres undefined)	none
COC(=O)c1c(-c2ccc(S(C)(=O)=O)cc2)sc2cc(OC)ccc12	UBC13 polyUb inconclusive
CN1/C(=C\C(=O)COC(=O)c2nccnc2N)C(C)(C)c2ccccc21	none
COc1ccc(NC(=O)C2CCCN2C(=O)Nc2ccc(OC)cc2)cc1 (centres undefined)	none
CCOC(=O)Nc1cccc(C(=O)O)c1	SENP6 inh 60.8, SENP7 inh 54.7 | SENP8 conf 51.9 | SENP6 conf 54.1 | SENP7 conf 86.3 | Casp3 SENP sel inactive | SENP luc ctr 70.6
CC(=O)Nc1cc(C(=O)NCCN2CCN(Cc3ccccc3)CC2)ccc1Sc1ccc(C)cc1	none
Cc1ccc(-n2c(C)cc(C3=NNC(=NC4CC4)SC3)c2C)cc1C	SENP8 block-2 56 | SENP8 conf 82 | SENP6 conf 84 | SENP7 conf 93 | Casp3 SENP sel 74 | SENP luc ctr 53
N/C(=N\OC(=O)/C=C/c1ccccc1)c1ccccn1	SENP6 inh 94.9, SENP8 block-2 88.1, SENP7 inh 95.9 | SENP8 conf 89.1 | SENP6 conf 89.5 | SENP7 conf 100.4 | Casp3 SENP sel 93.5 | SENP luc ctr 92.7
Cc1ccc(N/C=C/C(=O)c2ccco2)c(O)c1	SENP7 inh 56 | SENP8 conf 55 | SENP6 conf 53 | SENP7 conf 84 | Casp3 SENP sel 62 | SENP luc ctr inactive
CN(CC(=O)Nc1ccccc1Br)C(=O)c1ccccc1OCc1ccc(Cl)cc1	none (no result: UBC13 polyUb, SENP6 inh, SENP8 block-2, SENP7 inh, Apaf-1 inh)
COCCNC(=S)NNc1ccccc1[N+](=O)[O-]	none
CCC(NC(=O)NNC(N)=S)(C(F)(F)F)C(F)(F)F	none
O=C(CNS(=O)(=O)c1ccc(F)cc1)N1CCCCCC1	none
CCc1ccc(OCc2ccc(C(=O)OC)o2)cc1	none
CCc1ccc(-c2nc(CS(=O)CC(=O)NCc3ccccc3)c(C)o2)cc1 (centres undefined)	none
O=C(/C=C/c1ccco1)Nc1ccccc1C(=O)Nc1cccc(C(=O)O)c1	none
CC(=O)NC(c1cc(Cl)c2cccnc2c1O)C1CC1 (centres undefined)	none
COCn1c(-c2ccc(OC)c(OC)c2)nc2ccccc21	none
O=C(/C=C/Nc1ccc(F)cc1)c1ccc(Br)cc1	SENP7 inh 79 | SENP8 conf inactive | SENP6 conf inactive | SENP7 conf inactive | Casp3 SENP sel inactive | SENP luc ctr inactive
O=C(O)c1c(-c2ccccc2)c(-c2ccccc2)nc2ccccc12	none
CC1(C(=O)Nc2nnc(C(C)(C)C)s2)Cc2ccccc2C(=O)O1 (centres undefined)	SENP7 inh 101 | SENP8 conf inactive | SENP6 conf inactive | SENP7 conf inactive | Casp3 SENP sel inactive | SENP luc ctr inactive
COc1ccccc1NC(=O)/C=C/c1ccc2c(c1)OCO2	SENP6 inh 73, SENP8 block-2 65, SENP7 inh 68 | SENP8 conf 78 | SENP6 conf 75 | SENP7 conf 93 | Casp3 SENP sel 73 | SENP luc ctr inactive
CCN1CCC(N2CCN(c3ccc(Cl)cc3)CC2)CC1	SENP6 inh 78 (no result: SENP8 block-1) | SENP8 conf inactive | SENP6 conf inactive | SENP7 conf inactive | Casp3 SENP sel inactive | SENP luc ctr inactive
Oc1ccc(-c2c(-c3ccsc3)sc3ccccc23)cc1	none
